In ChEMBL document CHEMBL1671818, “Screening multicomponent reactions for X-linked inhibitor of apoptosis-baculoviral inhibitor of apoptosis protein repeats domain binder” (J Med Chem, 2011):

Key:
[1] = molecular target: T1, E3 ubiquitin-protein ligase XIAP (Homo sapiens, UniProt P98170); assay: Inhibition of XIAP-Bir3 domain at 100 uM by TR-FRET assay
Outline: (§1)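 TR-FRET displacement. BIR3 protein (10 nM) and biotin-lc-GGIPVA SMAC peptide (10 nM) mixed with compound in DMSO, 1 h at 4 °C. Eu-antibody conjugate (5 nM) and APC-streptavidin (2 nM) then added, incubated overnight at 4 °C. Excitation 340 nm, emission 665 nm. Screen at 100, 10, 1 and 0.1 μM; actives run as 6–7-point dilutions in duplicate.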

[2] = molecular target: T1, E3 ubiquitin-protein ligase XIAP; assay: Inhibition of XIAP-Bir3 domain at 10 uM by TR-FRET assay; outline: as §1
[3] = test system: MDA-MB-231; assay: Cytotoxicity against human ER-negative MDA-MB-231 cells assessed as cell viability after 72 hrs; format: functional, cell-based; conditions: MDA-MB-231, 72 h
Outline: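 MDA-MB-231 (ER-negative) kept in DMEM + 10% FBS at 37 °C, 5% CO2. Seeded at 5000 cells/well and left overnight, then exposed for 72 h to a range of compound concentrations in serum-free DMEM (final DMSO 0.1%). Viability read by ATPlite one-step luminescence, four replicates. IC50 obtained by curve fitting.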

[4] = molecular target: T1, E3 ubiquitin-protein ligase XIAP; assay: Inhibition of XIAP by FRET assay; outline: as §1
[5] = test system: RPMI-8226; assay: Cytotoxicity against human RPMI8226 cells assessed as cell viability; format: functional, cell-based
[6] = test system: Jurkat; assay: Cytotoxicity against human Jurkat cells assessed as cell viability; format: functional, cell-based
[7] = molecular target: T1, E3 ubiquitin-protein ligase XIAP; assay: Inhibition of XIAP-Bir3 domain by calorimetric titration assay
Outline: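 ITC at 25 °C. Purified XIAP BIR3 (100 μM) in the cell, compound (1 mM) in the syringe, both in degassed PBS pH 7.4. Blank-subtracted, normalized heats fitted to a single-site model; Kd taken as 1/Ka.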

[8] = molecular target: T1, E3 ubiquitin-protein ligase XIAP; assay: Inhibition of XIAP-Bir3 domain by NMR titration
Outline: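 NMR Kd. 1H chemical-shift changes of resolved BIR3 resonances (BIR3 at 100 μM) followed across ligand concentrations, at least six points. Kd from a nonlinear least-squares fit of fractional bound population versus total ligand, single-site model. 2D [15N,1H]HSQC acquired at 300 K.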

[9] = molecular target: T1, E3 ubiquitin-protein ligase XIAP; assay: Inhibition of XIAP by FP assay

T1 sequence (P98170 whole entry, the tested form may be a part): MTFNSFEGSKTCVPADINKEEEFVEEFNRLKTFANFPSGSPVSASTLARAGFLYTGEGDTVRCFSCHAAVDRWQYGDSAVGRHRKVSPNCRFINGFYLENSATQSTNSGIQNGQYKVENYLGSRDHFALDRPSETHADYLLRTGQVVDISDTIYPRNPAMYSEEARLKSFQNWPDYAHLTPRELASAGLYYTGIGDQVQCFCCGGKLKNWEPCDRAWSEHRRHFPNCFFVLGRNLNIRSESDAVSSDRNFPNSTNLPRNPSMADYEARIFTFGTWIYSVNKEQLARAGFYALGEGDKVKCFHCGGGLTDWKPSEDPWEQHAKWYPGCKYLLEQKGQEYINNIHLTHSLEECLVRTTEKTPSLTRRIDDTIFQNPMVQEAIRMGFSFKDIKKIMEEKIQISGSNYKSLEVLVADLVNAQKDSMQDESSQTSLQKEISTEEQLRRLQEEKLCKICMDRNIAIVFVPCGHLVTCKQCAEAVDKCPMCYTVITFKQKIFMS

Row | SMILES | inhibition [1] [%] | inhibition [2] [%] | IC50 [3] [µM] | further results
1 | CC(C)C(NC(=O)[C@H](C)N)c1nc(C(=O)NCc2ccccc2)cs1 (stereo partly specified) | 23.4 | 19.9 | > 50 | 
2 | CN[C@@H](C)C(=O)N[C@H](C(=O)N1CC[C@H]2CN(CCc3ccccc3)CC[C@H]21)C1CCCCC1 |  |  |  | IC50 [4]: 0.28 µM; IC50 [5]: 30 µM
3 | COc1ccc(CCN2CCC[C@H]2CN(C(=O)Nc2ccccc2)[C@@H](CNC(=O)Nc2ccccc2)CC2CCCCC2)cc1 |  |  |  | IC50 [6]: 5 µM
4 | CC(C)[C@H](NC(=O)[C@H](C)N)C(=O)N1C(C(=O)NC(c2ccccc2)c2ccccc2)CSC1(C)C (stereo in doubt) | 83.6 | 16.7 |  | 
5 | CC(C)[C@H](NC(=O)[C@H](C)N)C(=O)N1CCCN(C2CCCCC2)CC1C(=O)NC(c1ccccc1)c1ccccc1 (stereo partly specified) | 82.5 | 15.6 | > 50 | 
6 | CC(C)[C@H](NC(=O)[C@H](C)N)C(=O)N1C(C(=O)NC(c2ccccc2)c2ccccc2)CSC1(C)C (stereo in doubt; 9) [listing 1 of 2 here] |  |  | > 50 | 
7 | CC(C)[C@H](NC(=O)[C@H](C)N)C(=O)N1C(C(=O)NC(c2ccccc2)c2ccccc2)CSC1(C)C (single isomer, unassigned; diastereomer A) | 97.1 | 67.4 |  | 
8 | CCN1CCN(C(=O)[C@@H](NC(=O)[C@H](C)N)C(C)C)C(C(=O)NC(c2ccccc2)c2ccccc2)C1 (stereo partly specified) | 96.9 | 77.2 | > 50 | Kd [7]: 21.6 µM; Kd [8]: 27.7 µM
9 | CC(C)[C@H](NC(=O)[C@H](C)N)C(=O)N1CCN(Cc2ccccc2)CC1C(=O)NC(c1ccccc1)c1ccccc1 (stereo partly specified) |  |  | 31 | 
10 | CC(C)C(NC(=O)[C@H](C)N)c1nc(C(=O)NCc2ccccc2)c(-c2ccccc2)s1 (stereo partly specified) | 97.2 | 58 | > 50 | 
11 | CC(C)[C@H](NC(=O)[C@H](C)N)C(O)c1nnnn1CCc1ccccc1 (stereo partly specified) | 20.7 | 15 | > 50 | 
12 | CN[C@@H](C)C(=O)NC1CCC[C@H]2[C@@H](Cc3ccccc3)C[C@@H](C(=O)N[C@@H]3CCCc4ccccc43)N2C1=O (stereo partly specified) |  |  | 0.026 | Kd [9]: 0.031 µM
13 | CC(C)[C@H](NC(=O)[C@H](C)N)C(=O)N1C(C(=O)NC(c2ccccc2)c2ccccc2)CSC1(C)C (stereo in doubt; 9) [listing 2 of 2 here] | 83.2 | 15.8 |  | 
14 | CN[C@@H](C)C(=O)NC1CCC[C@H]2SC[C@@H](C(=O)Nc3cc(C)nn3-c3ccccc3)N2C1=O (stereo partly specified) |  |  | 2 | 
